# Source: ChEMBL document CHEMBL4354819, “Discovery of Novel Small Molecule Dual Inhibitors Targeting Toll-Like Receptors 7 and 8” (J Med Chem, 2019)
# Active and inactive are the calls of the source. The rule behind the calls is not given here.
# Experiments:
# THP-1 = assay: Inhibition of IFN mediated immune response in human THP1 cells assessed as inhibition of 3p-hpRNA-induced RIG1 signalling pathway at 20 uM incubated for 16 hrs by luciferase assay; format: functional, cell-based
# Outline: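 THP1-Dual monocytes carrying Lucia luciferase and SEAP reporters were stimulated with 3p-hpRNA (RIG-I agonist) or Y-form dsDNA G3-YSD (cGAS agonist), with or without compound. Secreted Lucia luciferase luminescence was measured as the type I IFN read-out. Mean ± s.d., n = 3 independent experiments.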
# [1] = biological target: Toll-like receptor 7 (Mus musculus) (UniProt P58681); assay: Inhibition of endogenous mouse TLR7 in mouse RAW264.7 cells assessed as resiquimod-induced NO production at > 5 uM incubated for 18 to 24 hrs
# Sequence of Toll-like receptor 7 (Mus musculus) (P58681 whole entry, looked up): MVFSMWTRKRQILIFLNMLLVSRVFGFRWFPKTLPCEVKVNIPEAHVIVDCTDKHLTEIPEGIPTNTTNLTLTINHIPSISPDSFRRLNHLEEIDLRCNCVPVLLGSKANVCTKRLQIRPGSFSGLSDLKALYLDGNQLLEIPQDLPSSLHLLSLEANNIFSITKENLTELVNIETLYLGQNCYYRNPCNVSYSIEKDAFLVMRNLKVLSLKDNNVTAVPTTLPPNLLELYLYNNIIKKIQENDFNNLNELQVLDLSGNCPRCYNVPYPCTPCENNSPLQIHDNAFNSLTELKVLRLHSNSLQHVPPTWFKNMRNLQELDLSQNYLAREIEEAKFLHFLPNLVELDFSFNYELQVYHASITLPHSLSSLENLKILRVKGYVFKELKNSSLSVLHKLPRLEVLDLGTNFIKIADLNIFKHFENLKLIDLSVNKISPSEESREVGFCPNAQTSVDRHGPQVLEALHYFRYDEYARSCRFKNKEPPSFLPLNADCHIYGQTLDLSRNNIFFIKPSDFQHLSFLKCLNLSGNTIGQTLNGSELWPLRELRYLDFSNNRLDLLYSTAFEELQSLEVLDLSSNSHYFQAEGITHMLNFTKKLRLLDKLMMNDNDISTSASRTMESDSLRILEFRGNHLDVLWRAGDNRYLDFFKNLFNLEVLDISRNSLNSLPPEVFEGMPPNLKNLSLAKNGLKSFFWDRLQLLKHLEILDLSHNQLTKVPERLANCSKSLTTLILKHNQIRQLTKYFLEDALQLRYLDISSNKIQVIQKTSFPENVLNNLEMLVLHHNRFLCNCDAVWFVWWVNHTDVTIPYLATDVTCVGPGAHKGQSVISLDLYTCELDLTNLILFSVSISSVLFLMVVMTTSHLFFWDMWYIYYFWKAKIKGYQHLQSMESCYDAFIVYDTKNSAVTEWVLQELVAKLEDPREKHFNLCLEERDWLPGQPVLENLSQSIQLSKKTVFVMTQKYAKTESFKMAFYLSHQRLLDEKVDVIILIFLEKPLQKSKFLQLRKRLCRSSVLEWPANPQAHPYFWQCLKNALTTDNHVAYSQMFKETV
# [2] = biological target: T1, Toll-like receptor 7 (Homo sapiens) (UniProt Q9NYK1); assay: Inhibition of human TLR7 expressed in HEK293 cells assessed as reduction in resiquimod-induced NFkappaB production at 0.5 uM incubated for 16 hrs by quanti-blue SEAP assay; format: cell-based
# T1 sequence (whole entry): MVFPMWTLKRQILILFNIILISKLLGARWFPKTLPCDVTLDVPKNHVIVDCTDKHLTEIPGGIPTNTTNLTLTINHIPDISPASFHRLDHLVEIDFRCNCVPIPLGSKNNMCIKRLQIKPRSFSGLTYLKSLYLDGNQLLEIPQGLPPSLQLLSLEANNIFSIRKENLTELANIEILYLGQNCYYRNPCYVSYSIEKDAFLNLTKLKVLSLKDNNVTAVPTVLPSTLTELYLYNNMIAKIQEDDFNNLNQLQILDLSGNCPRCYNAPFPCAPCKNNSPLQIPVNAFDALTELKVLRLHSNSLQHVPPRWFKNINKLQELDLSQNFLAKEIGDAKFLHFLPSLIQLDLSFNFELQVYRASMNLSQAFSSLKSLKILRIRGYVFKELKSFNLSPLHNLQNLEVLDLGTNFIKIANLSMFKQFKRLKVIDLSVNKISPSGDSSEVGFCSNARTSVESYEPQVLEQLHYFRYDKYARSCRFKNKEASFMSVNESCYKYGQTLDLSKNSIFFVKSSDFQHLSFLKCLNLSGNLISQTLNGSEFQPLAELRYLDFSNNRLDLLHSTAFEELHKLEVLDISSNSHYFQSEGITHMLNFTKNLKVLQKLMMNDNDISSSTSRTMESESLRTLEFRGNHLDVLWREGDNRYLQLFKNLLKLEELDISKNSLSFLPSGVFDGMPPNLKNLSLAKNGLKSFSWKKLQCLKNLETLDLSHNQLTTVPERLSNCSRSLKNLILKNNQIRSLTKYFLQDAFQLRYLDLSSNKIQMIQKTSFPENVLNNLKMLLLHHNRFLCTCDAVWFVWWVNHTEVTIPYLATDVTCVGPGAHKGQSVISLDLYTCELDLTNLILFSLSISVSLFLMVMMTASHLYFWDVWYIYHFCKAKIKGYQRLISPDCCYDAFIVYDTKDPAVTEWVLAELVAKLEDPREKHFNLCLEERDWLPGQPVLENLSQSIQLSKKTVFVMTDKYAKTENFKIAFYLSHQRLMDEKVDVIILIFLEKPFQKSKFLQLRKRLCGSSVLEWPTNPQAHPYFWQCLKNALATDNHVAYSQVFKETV
# Outline: (§1)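 Selectivity panel in stably transfected HEK 293-Blue cells, each overexpressing one human TLR with an inducible SEAP reporter. Agonists: Pam3CSK4 (TLR1/2), Pam2CSK4 (TLR2/6), poly(I:C) (TLR3), LPS (TLR4), R848 (TLR7/8), ODN 2006 (TLR9). Cells were exposed to compound for 16 h. Activity = (raw − untreated)/(ligand + solvent − untreated), with ligand + solvent set as 100%.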
# [3] = biological target: T2, Toll-like receptor 8 (Homo sapiens) (UniProt Q9NR97); assay: Inhibition of human TLR8 expressed in HEK293 cells assessed as reduction in R848-induced NFkappaB production at 5 to 20 uM incubated for 16 hrs by quanti-blue SEAP assay; format: cell-based; outline: as §1
# T2 sequence (whole entry): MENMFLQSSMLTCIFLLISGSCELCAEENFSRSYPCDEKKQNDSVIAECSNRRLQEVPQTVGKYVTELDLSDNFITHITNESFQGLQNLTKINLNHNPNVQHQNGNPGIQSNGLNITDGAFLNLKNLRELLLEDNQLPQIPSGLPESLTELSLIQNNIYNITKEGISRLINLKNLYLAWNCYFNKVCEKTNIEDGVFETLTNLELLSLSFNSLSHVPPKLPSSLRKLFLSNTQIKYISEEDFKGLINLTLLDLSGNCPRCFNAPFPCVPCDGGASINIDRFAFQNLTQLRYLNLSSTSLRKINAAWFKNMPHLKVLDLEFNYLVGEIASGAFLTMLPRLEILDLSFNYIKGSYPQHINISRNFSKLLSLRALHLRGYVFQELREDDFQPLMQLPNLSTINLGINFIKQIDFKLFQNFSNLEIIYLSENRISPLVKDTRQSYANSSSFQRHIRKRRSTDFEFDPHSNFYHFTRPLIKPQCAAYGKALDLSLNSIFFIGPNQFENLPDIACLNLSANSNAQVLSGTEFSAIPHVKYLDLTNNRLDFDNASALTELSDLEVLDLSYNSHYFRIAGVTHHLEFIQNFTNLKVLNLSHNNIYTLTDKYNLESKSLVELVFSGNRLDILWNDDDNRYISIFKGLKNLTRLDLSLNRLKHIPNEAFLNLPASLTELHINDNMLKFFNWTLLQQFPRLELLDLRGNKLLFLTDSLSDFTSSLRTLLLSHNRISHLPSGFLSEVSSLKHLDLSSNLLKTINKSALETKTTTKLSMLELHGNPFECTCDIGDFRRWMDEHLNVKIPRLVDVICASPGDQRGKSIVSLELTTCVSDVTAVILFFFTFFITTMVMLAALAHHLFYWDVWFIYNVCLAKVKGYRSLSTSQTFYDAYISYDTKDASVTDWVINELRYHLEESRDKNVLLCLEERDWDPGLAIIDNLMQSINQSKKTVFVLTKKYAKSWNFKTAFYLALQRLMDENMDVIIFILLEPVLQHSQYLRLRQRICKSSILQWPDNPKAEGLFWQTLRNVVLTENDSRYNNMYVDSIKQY
# [4] = biological target: T2, Toll-like receptor 8 (Homo sapiens); assay: Inhibition of human TLR8 expressed in HEK293 cells assessed as reduction in R848-induced NFkappaB production at 0.5 uM incubated for 16 hrs by quanti-blue SEAP assay; format: cell-based
# [5] = biological target: T1, Toll-like receptor 7 (Homo sapiens); assay: Inhibition of human TLR7 expressed in HEK293 cells assessed as reduction in R848-induced NFkappaB production incubated for 16 hrs by quanti-blue SEAP assay; format: cell-based
# Outline: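 HEK 293-Blue cells stably expressing hTLR7 or hTLR8 with an inducible SEAP reporter were incubated 16 h with compound under 1 µg/mL R848 stimulation. SEAP was read at 620 nm. Data were normalized to the R848 control, and IC50 was taken from concentration-response curves. […] Mean ± s.d., n = 3 independent experiments.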
inhibition [1],inhibition [2],inhibition [3],inhibition [4],inhibition [5],SMILES,inhibition (THP-1)
Active,,,,,O=[N+]([O-])c1c(I)cccc1Oc1ccc(-c2nnco2)cc1,Active
,inactive,Active,inactive,,O=C(Nc1ccc(Oc2cncc(C(F)(F)F)c2)cc1)c1c(F)cccc1Cl,
Active,inactive,Active,inactive,,O=C(Nc1ccc(Oc2cc(C(F)(F)F)cc(C(F)(F)F)c2)cc1)c1c(F)cccc1I,
,,,,Dose-dependent effect,O=C(Nc1ccc(Oc2cc(C(F)(F)F)cc(C(F)(F)F)c2)cc1)c1c(F)cccc1Cl,
